Source: ChEMBL document CHEMBL3259568 (Bioorg Med Chem, 2014)

Tests used:
[1] = tested on: Rattus norvegicus; assay: Antipyretic activity in albino rat assessed as decrease in yeast-induced pyrexia by measuring temperature index at 10 mg/kg, po measured over 5 hrs by telethermometer (reference value: 1.04 degC); format: functional
How it was run: (§1)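 Male albino rats (170–230 g) given s.c. 2.5 ml 20% aqueous baker's yeast; rectal temperature by telethermometer before and at 18 h (taken as 0 h). Rats with 1–2 °C rise, six per group, dosed orally 30 min later (control 1 ml 0.5% sodium CMC). Temperature recorded hourly to 5 h; temperature index = sum of mean changes from 0 h.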

[2] = tested on: Mus musculus; assay: Acute toxicity in albino mouse assessed as effect on general behavioral profile at 2000 mg/kg, po measured for 3 hrs; format: organism-based; parameters: dose 2000 mg/kg, route oral; conditions: in vivo
How it was run: (§2)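 OECD guideline test. Albino mice of either sex, 20–25 g, six per group, fasted 24 h with water ad libitum. Compounds suspended in 0.5% aqueous sodium CMC and given orally in increasing doses of 10, 20, 100, 200, 1000 and 2000 mg/kg b.w. Animals watched continuously for 3 h for general behavioural, neurological and autonomic profiles, then every 30 min for 3 h, then up to 24 h or until death.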

[3] = tested on: Mus musculus; assay: Analgesic activity in albino mouse assessed as protection against glacial acetic acid-induced writhing at 10 mg/kg, po administered 0.5 hrs followed by glacial acetic acid challenge measured for 15 mins relative to control; format: functional
How it was run: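 Mice (20–25 g) pre-screened 24 h earlier with i.p. 10 ml/kg 0.6% glacial acetic acid; only responders used. Oral dosing as suspension in 0.5% sodium CMC 30 min before acetic acid challenge. Writhing episodes counted for 15 min; group means versus vehicle control; ANOVA with Dunnett test.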

[4] = tested on: Rattus norvegicus; assay: Acute antiinflammatory activity in albino rat assessed as inhibition of carrageenan-induced paw edema at 10 mg/kg, po administered 1 hr followed by carrageenan challenge measured at 2 hrs by plethysmometric analysis relative to control; format: functional
How it was run: (§3)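 Male albino rats (170–220 g), fasted ≥12 h with water, six per group. Oral dosing in 0.5% sodium CMC (control 1 ml vehicle), then 1 h later subplantar 0.05 ml of 1% carrageenan into left hind footpad. […] Mean ± SEM, ANOVA/Dunnett.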

[5] = target: T1, Prostaglandin G/H synthase 1 (Ovis aries, UniProt P05979); assay: Inhibition of ovine COX1 peroxidase activity assessed as reduction of PGG2 to PGH2 by measuring oxidized TMPD level by colorimetric assay
T1 sequence (P05979 whole entry): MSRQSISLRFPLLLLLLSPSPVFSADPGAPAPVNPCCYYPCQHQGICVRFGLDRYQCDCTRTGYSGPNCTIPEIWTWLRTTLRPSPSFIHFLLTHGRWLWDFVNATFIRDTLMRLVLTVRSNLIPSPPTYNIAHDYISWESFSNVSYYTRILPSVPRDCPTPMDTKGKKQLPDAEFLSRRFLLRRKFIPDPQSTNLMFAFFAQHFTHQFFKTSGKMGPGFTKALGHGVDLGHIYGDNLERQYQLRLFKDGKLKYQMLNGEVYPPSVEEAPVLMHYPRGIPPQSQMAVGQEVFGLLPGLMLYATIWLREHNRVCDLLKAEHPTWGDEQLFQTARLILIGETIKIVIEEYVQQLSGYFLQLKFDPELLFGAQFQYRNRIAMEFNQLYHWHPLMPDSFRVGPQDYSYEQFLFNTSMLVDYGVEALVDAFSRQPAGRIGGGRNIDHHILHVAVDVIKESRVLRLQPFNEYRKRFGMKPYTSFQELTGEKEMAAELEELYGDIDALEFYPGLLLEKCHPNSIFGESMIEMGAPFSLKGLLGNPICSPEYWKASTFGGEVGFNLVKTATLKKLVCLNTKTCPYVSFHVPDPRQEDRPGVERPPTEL

[6] = tested on: Rattus norvegicus; assay: Antipyretic activity in albino rat assessed as yeast-induced pyrexia at 10 mg/kg, po measured at 4 hrs by telethermometer (reference value: 38 degC); format: functional; how it was run: as §1
[7] = tested on: Mus musculus; assay: Acute toxicity in albino mouse assessed as mortality at 2000 mg/kg, po measured continuously for 3 hrs followed by every 30 mins for next 3 hrs up to 24 hrs; format: organism-based; parameters: dose 2000 mg/kg, route oral; conditions: in vivo; how it was run: as §2
[8] = tested on: Mus musculus; assay: Acute toxicity in albino mouse assessed as effect on autonomic profile at 2000 mg/kg, po measured for 3 hrs; format: organism-based; parameters: dose 2000 mg/kg, route oral; conditions: in vivo; how it was run: as §2
[9] = target: T2, Prostaglandin G/H synthase 1 (Ovis aries) (UniProt P05979); assay: Inhibition of ovine COX1 peroxidase activity assessed as reduction of PGG2 to PGH2 by measuring oxidized TMPD level at 10 ug/ml by colorimetric assay relative to control
T2 sequence (whole entry): T1 sequence (P05979 whole entry)

[10] = tested on: Rattus norvegicus; assay: Antipyretic activity in albino rat assessed as yeast-induced pyrexia at 10 mg/kg, po measured at 1 hr by telethermometer (reference value: 38.26 degC); format: functional; how it was run: as §1
[11] = tested on: Rattus norvegicus; assay: Antipyretic activity in albino rat assessed as yeast-induced pyrexia at 10 mg/kg, po measured at 3 hrs by telethermometer (reference value: 38.11 degC); format: functional; how it was run: as §1
[12] = tested on: Rattus norvegicus; assay: Ulcerogenic activity in albino rat stress model assessed as ulcer index at 10 mg/kg, po after 7 hrs; format: toxicity, organism-based; parameters: dose 10 mg/kg, route oral; conditions: in vivo
How it was run: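 Albino rats of either sex (170–250 g), six per group, starved 48 h with water, dosed orally 10 mg/kg in sodium CMC; killed 7 h later. Stomach opened along greater curvature and everted; lesions counted in five size classes (pinpoint to >4 mm) to give ulcer index, reported as min–max range.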

[13] = tested on: Mus musculus; assay: Acute toxicity in albino mouse assessed as effect on neurological profile at 2000 mg/kg, po measured for 3 hrs; format: organism-based; parameters: dose 2000 mg/kg, route oral; conditions: in vivo; how it was run: as §2
[14] = tested on: Rattus norvegicus; assay: Antipyretic activity in albino rat assessed as yeast-induced pyrexia at 10 mg/kg, po measured at 2 hrs by telethermometer (reference value: 38.20 degC); format: functional; how it was run: as §1
[15] = tested on: Rattus norvegicus; assay: Acute antiinflammatory activity in albino rat assessed as inhibition of carrageenan-induced paw edema at 10 mg/kg, po administered 1 hr followed by carrageenan challenge measured at 4 hrs by plethysmometric analysis relative to control; format: functional; how it was run: as §3
[16] = tested on: Rattus norvegicus; assay: Antipyretic activity in albino rat assessed as yeast-induced pyrexia at 10 mg/kg, po measured at 5 hrs by telethermometer (reference value: 37.89 degC); format: functional; how it was run: as §1
[17] = tested on: Rattus norvegicus; assay: Antipyretic activity in albino rat assessed as yeast-induced pyrexia at 135 mg/kg, po measured at 4 hrs by telethermometer (reference value: 38 degC); format: functional; how it was run: as §1
[18] = tested on: Rattus norvegicus; assay: Antipyretic activity in albino rat assessed as decrease in yeast-induced pyrexia by measuring temperature index at 135 mg/kg, po measured over 5 hrs by telethermometer (reference value: 1.04 degC); format: functional; how it was run: as §1
[19] = tested on: Rattus norvegicus; assay: Antipyretic activity in albino rat assessed as yeast-induced pyrexia at 135 mg/kg, po measured at 3 hrs by telethermometer (reference value: 38.11 degC); format: functional; how it was run: as §1
[20] = tested on: Rattus norvegicus; assay: Antipyretic activity in albino rat assessed as yeast-induced pyrexia at 135 mg/kg, po measured at 2 hrs by telethermometer (reference value: 38.20 degC); format: functional; how it was run: as §1
[21] = tested on: Rattus norvegicus; assay: Antipyretic activity in albino rat assessed as yeast-induced pyrexia at 135 mg/kg, po measured at 1 hr by telethermometer (reference value: 38.26 degC); format: functional; how it was run: as §1
[22] = tested on: Rattus norvegicus; assay: Antipyretic activity in albino rat assessed as yeast-induced pyrexia at 135 mg/kg, po measured at 5 hrs by telethermometer (reference value: 37.89 degC); format: functional; how it was run: as §1

## S=c1oc(Cc2ccccc2Nc2c(Cl)cccc2Cl)nn1CNc1ccccc1Cl
[1]
  T: 3.06 °C
[2]
  Activity: Non-toxic
[3]
  Activity: 77.6%
[4]
  inhibition in vivo at 10 mg/kg: 59.4%
[5]
  IC50: > 50 µM
[6]
  T: 37.06 °C
[7]
  Activity: Non-toxic
[8]
  Activity: Non-toxic
[9]
  inhibition: 27.8%
[10]
  T: 37.74 °C
[11]
  T: 37.36 °C
[12]
  UI: 3.2
[13]
  Activity: Non-toxic
[14]
  T: 37.77 °C
[15]
  inhibition in vivo at 10 mg/kg: 61.3%
[16]
  T: 37.11 °C

## S=c1oc(Cc2ccccc2Nc2c(Cl)cccc2Cl)nn1CNc1cccc(Cl)c1
[1]
  T: 5.4 °C
[2]
  Activity: Non-toxic
[3]
  Activity: 82.2%
[4]
  inhibition in vivo at 10 mg/kg: 71.8%
[5]
  IC50: > 50 µM
[6]
  T: 37.8 °C
[7]
  Activity: Non-toxic
[8]
  Activity: Non-toxic
[9]
  inhibition: 25%
[10]
  T: 38.9 °C
[11]
  T: 38.1 °C
[12]
  UI: 2.1
[13]
  Activity: Non-toxic
[14]
  T: 38.6 °C
[15]
  inhibition in vivo at 10 mg/kg: 74.4%
[16]
  T: 37.2 °C

## CC(=O)Nc1ccc(O)cc1 [ACETAMINOPHEN]
[17]
  T: 37.3 °C
[18]
  T: 6.7 °C
[19]
  T: 37.6 °C
[20]
  T: 38 °C
[21]
  T: 38.4 °C
[22]
  T: 37 °C

## CC1CCN(Cn2nc(Cc3ccccc3Nc3c(Cl)cccc3Cl)oc2=S)CC1
[2]
  Activity: Non-toxic
[4]
  inhibition in vivo at 10 mg/kg: 36.9%
[7]
  Activity: Non-toxic
[8]
  Activity: Non-toxic
[13]
  Activity: Non-toxic
[15]
  inhibition in vivo at 10 mg/kg: 33.8%

## CCN1CCN(Cn2nc(Cc3ccccc3Nc3c(Cl)cccc3Cl)oc2=S)CC1
[1]
  T: 6.6 °C
[2]
  Activity: Non-toxic
[3]
  Activity: 81%
[4]
  inhibition in vivo at 10 mg/kg: 63.1%
[5]
  IC50: > 50 µM
[6]
  T: 37.7 °C
[7]
  Activity: Non-toxic
[8]
  Activity: Non-toxic
[9]
  inhibition: 28.4%
[10]
  T: 39.2 °C
[11]
  T: 37.9 °C
[12]
  UI: 1.9
[13]
  Activity: Non-toxic
[14]
  T: 38.3 °C
[15]
  inhibition in vivo at 10 mg/kg: 68.9%
[16]
  T: 37.1 °C

## S=c1oc(Cc2ccccc2Nc2c(Cl)cccc2Cl)nn1CN1CCNCC1
[2]
  Activity: Non-toxic
[3]
  Activity: 75.9%
[4]
  inhibition in vivo at 10 mg/kg: 51.4%
[5]
  IC50: > 50 µM
[7]
  Activity: Non-toxic
[8]
  Activity: Non-toxic
[9]
  inhibition: 43.2%
[13]
  Activity: Non-toxic
[15]
  inhibition in vivo at 10 mg/kg: 56.5%

## CC(=O)Oc1ccccc1C(=O)O [ASPIRIN]
[12]
  UI: 4.7
